Source: ChEMBL document CHEMBL1124456, “Synthesis and structure-activity relationship of substituted tetrahydro- and hexahydro-1,2-benzisothiazol-3-one 1,1-dioxides and thiadiazinones: potential anxiolytic agents” (J Med Chem, 1989)
Active and inactive are the calls of the source. No cut-off for these calls is given here.

Experiments:
[1] = Partition coefficient (logP); assay type: physicochemical; conditions: octanol/water
[2] = target: Adrenergic receptor alpha-2 (Rattus norvegicus) (UniProt P22086+P19328+P22909); assay: Percent inhibition of Alpha-2 adrenergic receptor at 1 uM; assay type: protein assay
[3] = target: GABA-A receptor; anion channel (Rattus norvegicus) (UniProt O09028+P15431+P18506+P18508+P19969+P20236+P23574+P23576+P28471+P28473+P30191+P62813+P63079+P63138+Q91ZM7+Q9ES14); assay: Percent inhibition of GABA-A benzodiazepine receptor at 1 uM; assay type: protein-complex assay
Outline: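 Male Sprague-Dawley rat brain (cerebellum and pons-medulla removed) was homogenized in 0.32 M sucrose to give a 30000g pellet, resuspended in Tris-HCl pH 7.5. Membranes were incubated with 1.5×10^-9 M [³H]diazepam (2.0 mL final) for 30 min at 4 °C, GF/C filtered, washed ice-cold and scintillation counted. Nonspecific binding was taken with 3×10^-6 M cold diazepam. Drug was tested at 1 μM.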

[4] = tested on: Rattus norvegicus; assay: Compound was tested for antagonism of apomorphine-induced stereotyped behavior, after intraperitoneal dosing; NA= Inactive; assay type: functional, organism-based
Outline: (§1)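 High-dose apomorphine-induced stereotyped behavior procedure. Test agents were given ip at doses up to 60 mg/kg.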

[5] = target: T1, 5-hydroxytryptamine receptor 1A (Rattus norvegicus, UniProt P19327); assay: In vitro ability to inhibit [3H]8-OH-DPAT binding to 5-hydroxytryptamine 1A receptor of rat hippocampus ([…]) from 391-841; assay type: tissue-based
T1 sequence (P19327 whole entry): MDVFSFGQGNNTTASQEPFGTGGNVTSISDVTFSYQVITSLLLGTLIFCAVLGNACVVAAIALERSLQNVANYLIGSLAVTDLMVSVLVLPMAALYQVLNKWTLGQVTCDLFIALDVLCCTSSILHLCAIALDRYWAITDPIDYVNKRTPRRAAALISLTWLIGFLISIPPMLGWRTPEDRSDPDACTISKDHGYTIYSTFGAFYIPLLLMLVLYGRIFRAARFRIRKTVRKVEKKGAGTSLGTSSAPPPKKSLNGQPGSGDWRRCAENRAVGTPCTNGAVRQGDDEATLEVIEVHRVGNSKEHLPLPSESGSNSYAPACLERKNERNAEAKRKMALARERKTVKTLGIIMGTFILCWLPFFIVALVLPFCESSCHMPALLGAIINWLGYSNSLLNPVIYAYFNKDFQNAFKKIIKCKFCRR

[6] = target: D(2) dopamine receptor (Rattus norvegicus) (UniProt P61169); assay: In vitro percent inhibition of [3H]spiperone binding to Dopamine receptor D2 of rat limbic structures at 1 uM; assay type: tissue-based; conditions: Limbic system
[7] = tested on: Rattus norvegicus; assay: In vivo ability (10.0 mg/kg) was to antagonize serotonin syndrome; assay type: functional
[8] = target: Adrenergic receptor beta (Rattus norvegicus) (UniProt P18090+P10608+P26255); assay: Percent inhibition of Beta adrenergic receptor at 1 uM; assay type: protein assay
[9] = tested on: Rattus norvegicus; assay: In vivo ability (40.0 mg/kg) was to elicit serotonin syndrome; assay type: functional
[10] = species: Rattus norvegicus; assay: Percent inhibition of QNB receptor at 1 uM
[11] = tested on: Rattus norvegicus; assay: Compound was tested for antagonism of apomorphine-induced climbing behavior, after intraperitoneal dosing; 7-101; assay type: functional; conditions: ip
[12] = target: Adrenergic receptor alpha-1 (Rattus norvegicus) (UniProt P15823+P23944+P43140); assay: Percent inhibition of Alpha-1 adrenergic receptor at 1 uM; assay type: protein assay
[13] = species: Rattus norvegicus; assay: Anti-psychotic activity from the ability to block discrete trial conditioned avoidance response (CAR) of rats.; assay type: functional
Outline: (§2)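 Discrete-trial conditioned avoidance in male CD rats kept at about 400–450 g body weight. Dosing was ip or po, 30 min before testing, with at least five rats per dose (20 or 40 mg/kg, or a dose range). Computer recorded intertrial, avoidance and escape responses and no-response trials. Avoidance-block trials were taken as % of total trials, with control avoidance set at 100%. AB50 came from a least-squares dose-effect regression line.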

[14] = target: T1, 5-hydroxytryptamine receptor 1A; assay: In vitro ability to inhibit [3H]8-OH-DPAT binding to 5-hydroxytryptamine 1A receptor of rat hippocampus and value ranges from 6 - 13; assay type: tissue-based
[15] = target: D(2) dopamine receptor (Rattus norvegicus) (UniProt P61169); assay: Inhibition of [3H]-spiperone binding to dopamine receptor D2 of rat limbic structures at 1 uM.; conditions: Limbic system
[16] = tested on: Rattus norvegicus; assay: Compound was tested for antagonism of apomorphine-induced climbing behavior, after intraperitoneal dosing.; assay type: functional; conditions: ip
[17] = target: T1, 5-hydroxytryptamine receptor 1A; assay: In vitro ability to inhibit [3H]-8-OH-DPAT binding to 5-hydroxytryptamine 1A receptor of rat hippocampus and value ranges from 15 - 31; assay type: tissue-based
[18] = tested on: Rattus norvegicus; assay: Compound was tested for antagonism of apomorphine-induced stereotyped behavior, after intraperitoneal dosing and value ranges from 37.28 - 52.78; assay type: functional; conditions: ip; outline: as §1
[19] = target: D(2) dopamine receptor (Rattus norvegicus) (UniProt P61169); assay: Inhibition of [3H]spiperone binding to Dopamine receptor D2 of rat limbic structures; assay type: tissue-based; set-up: concentration or dose not given beside the values; conditions: Limbic system, concentration not given here
[20] = target: T1, 5-hydroxytryptamine receptor 1A; assay: In vitro ability to inhibit [3H]8-OH-DPAT binding to 5-hydroxytryptamine 1A receptor of rat hippocampus and the value ranges from 48 to 59; assay type: tissue-based
[21] = target: T1, 5-hydroxytryptamine receptor 1A; assay: In vitro ability to inhibit [3H]8-OH-DPAT binding to 5-hydroxytryptamine 1A receptor of rat hippocampus and the value ranges from 12 to 20.; assay type: tissue-based
[22] = species: Rattus norvegicus; assay: Anti psychotic activity was evaluated from the ability to block discrete trial conditioned avoidance response (CAR) of rats, value ranges from 32-71.; assay type: functional; outline: as §2
[23] = tested on: Rattus norvegicus; assay: Compound was tested for antagonism of apomorphine-induced climbing behavior, after intraperitoneal dosing; 1-23; assay type: functional; conditions: ip
[24] = species: Rattus norvegicus; assay: Anti psychotic activity was evaluated from the ability to block discrete trial conditioned avoidance response (CAR) of rats and value ranges from 37 - 73; assay type: functional; outline: as §2
[25] = target: T2, 5-hydroxytryptamine receptor 1A (Rattus norvegicus) (UniProt P19327); assay: In vitro ability to inhibit [3H]8-OH-DPAT binding to 5-hydroxytryptamine 1A receptor of rat hippocampus at 1 uM; assay type: tissue-based
T2 sequence (whole entry): T1 sequence (P19327 whole entry)

[26] = species: Rattus norvegicus; assay: Anti psychotic activity was evaluated from the ability to block discrete trial conditioned avoidance response (CAR) of rats (95%CI) from 37-73; assay type: functional; outline: as §2
[27] = target: D(2) dopamine receptor (Rattus norvegicus, UniProt P61169); assay: In vitro ability to inhibit [3H]spiperone binding to Dopamine receptor D2 of rat limbic structures.; assay type: tissue-based, Limbic system
[28] = target: T1, 5-hydroxytryptamine receptor 1A; assay: In vitro ability to inhibit [3H]8-OH-DPAT binding to 5-hydroxytryptamine 1A receptor of rat hippocampus ([…]) from 12 to 17; assay type: tissue-based
[29] = target: T1, 5-hydroxytryptamine receptor 1A; assay: In vitro ability to inhibit [3H]8-OH-DPAT binding to 5-hydroxytryptamine 1A receptor of rat hippocampus and the value ranges from 245 to 736; assay type: tissue-based
[30] = species: Rattus norvegicus; assay: Antipsychotic activity was evaluated from the ability to block discrete trial conditioned avoidance response (CAR) of rats; assay type: functional; outline: as §2

Chain of D(2) dopamine receptor (Rattus norvegicus) (P61169 whole entry): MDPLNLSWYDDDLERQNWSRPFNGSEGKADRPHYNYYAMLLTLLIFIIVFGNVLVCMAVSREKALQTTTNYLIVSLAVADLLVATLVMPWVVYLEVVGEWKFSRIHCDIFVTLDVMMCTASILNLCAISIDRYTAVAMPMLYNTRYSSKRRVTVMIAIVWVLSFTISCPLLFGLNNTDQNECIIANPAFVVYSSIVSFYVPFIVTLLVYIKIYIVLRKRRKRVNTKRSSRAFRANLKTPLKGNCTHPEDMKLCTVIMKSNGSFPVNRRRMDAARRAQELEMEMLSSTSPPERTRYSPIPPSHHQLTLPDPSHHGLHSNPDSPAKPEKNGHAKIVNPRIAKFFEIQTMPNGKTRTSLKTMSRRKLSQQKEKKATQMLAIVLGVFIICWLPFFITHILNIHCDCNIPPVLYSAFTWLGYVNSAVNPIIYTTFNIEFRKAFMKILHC
Chain of D(2) dopamine receptor (P61169 whole entry): as above

For `Cl.O=C1C2C3CCC(O3)C2S(=O)(=O)N1CCCCN1CCN(c2cncc(Cl)n2)CC1` (centres undefined), which logP [1] is on record?
The logP was 1.64.

What about the inhibition [2] of the same compound?
Its inhibition is 21%.

And the inhibition [3]?
Its inhibition is 0%.

And the ED50 [4]?
The ED50 was “inactive”.

And the Ki [5]?
The Ki was 550 nM.

What about the inhibition [6] of the same compound?
Its inhibition is 36%.

And the Mean [7]?
The Mean was 12.3.

What about the inhibition [8] of the same compound?
The inhibition was 8%.

And the Mean [9]?
Its Mean is 2.1.

And the inhibition [10]?
Its inhibition is 0%.

And the ED50 [11]?
The ED50 was 27 mg/kg.

And the inhibition [12]?
Its inhibition is 6%.

And the AB50 [13]?
The AB50 was 34 mg/kg.

With `Cl.Cl.O=C1c2ccccc2S(=O)(=O)N1CCCCN1CCN(c2cnccn2)CC1` as the compound, how does the Ki [14] read?
The Ki was 9 nM.

And the AB50 [13]?
The AB50 was 40 mg/kg.

And the inhibition [15]?
Its inhibition is 43%.

Which ED50 [16] does the source give for `Cl.Cl.O=C1C2C3CCC(O3)C2S(=O)(=O)N1CCCCN1CCN(c2cccc(C(F)(F)F)c2)CC1` (centres undefined) here?
The ED50 was 11.5 mg/kg.

What about the Ki [17] of the same compound?
Its Ki is 22 nM.

And the AB50 [13]?
The AB50 was 40 mg/kg.

And the ED50 [18]?
Its ED50 is 44.4 mg/kg.

And the inhibition [15]?
Its inhibition is 0%.

Which logP [1] does the source give for `Cl.Cl.O=C1C2C3CCC(C3)C2S(=O)(=O)N1CCCCN1CCN(c2ncccn2)CC1` (centres undefined) here?
Its logP is 1.72.

What about the inhibition [19] of the same compound?
The inhibition was 36%.

What about the Ki [20] of the same compound?
The Ki was 53 nM.

What about the AB50 [13] of the same compound?
The AB50 was 40 mg/kg.

For `Cl.Cl.O=C1C2C3CCC(C3)C2S(=O)(=O)N1CCCCN1CCN(c2cccc(C(F)(F)F)c2)CC1` (centres undefined), which Ki [21] is on record?
The Ki was 16 nM.

And the inhibition [19]?
The inhibition was 97%.

What about the AB50 [22] of the same compound?
The AB50 was 43 mg/kg.

With `CN1CCN(C2=Nc3cc(Cl)ccc3Nc3ccccc32)CC1` [CLOZAPINE] as the compound, how does the ED50 [23] read?
The ED50 was 4.55 mg/kg.

Which logP [1] does the source give for `Cl.Cl.O=C1C2C3CCC(O3)C2S(=O)(=O)N1CCCCN1CCN(c2cnccn2)CC1` (centres undefined) here?
The logP was 1.14.

And the inhibition [19]?
The inhibition was 0%.

And the AB50 [24]?
The AB50 was 48 mg/kg.

What about the inhibition [25] of the same compound?
The inhibition was 25%.

With `Cl.O=C1C2C3CCC(O3)C2S(=O)(=O)N1CCCCN1CCN(c2nccnc2Cl)CC1` (centres undefined) as the compound, how does the AB50 [26] read?
Its AB50 is 48 mg/kg.

What about the Ki [27] of the same compound?
Its Ki is 3300 nM.

With `Cl.O=C1C2C3C=CC(C4CC34)C2S(=O)(=O)N1CCCCN1CCN(c2cncc(Cl)n2)CC1` (centres undefined) as the compound, how does the Ki [28] read?
Its Ki is 14 nM.

What about the AB50 [13] of the same compound?
The AB50 was 40 mg/kg.

Which results are given for `Cl.Cl.O=C1C2C3C=CC(C3)C2S(=O)(=O)N1CCCCN1CCN(c2ncccn2)CC1` (centres undefined)?
Ki [29]: 434 nM; AB50 [30]: 45 mg/kg
